{"data": "Published values collected from several papers", "cell line": "HepG2", "effect on": "cell growth or viability", "note": "Protocols differ between the studies behind these lines."}
{"SMILES": "CN1CCN(c2cccc(-c3ccc4ncnc(Nc5ccc(Cl)c(Cl)c5)c4c3)c2)CC1", "assay": "MTT", "setting": "48 h", "CC50 [µM]": 14}
{"SMILES": "O=C(CNc1ccccc1N1CCCC1=O)Nc1ccc(Oc2cccc(Cl)c2)cc1", "assay": "ATP luminescence", "setting": "48 h", "CC50 [µM]": "> 40"}
{"SMILES": "Clc1ccc(Nc2ncnc3ccc(-c4cccc(N5CCOCC5)c4)cc23)cc1Cl", "assay": "MTT", "setting": "48 h", "CC50 [µM]": "> 40"}
{"SMILES": "CC(=O)OC[C@H]1O[C@@H]([S-])[C@H](OC(C)=O)[C@@H](OC(C)=O)[C@@H]1OC(C)=O.CCP(CC)CC.[Au+]", "assay": "ATP luminescence", "setting": "72 h", "CC50 [µM]": 9.81}
{"SMILES": "N=C(CC(O)c1nc2ccccc2c2ccccc12)Nc1ccc(F)cc1 (centres unmarked)", "assay": "neutral red", "setting": "24 h", "CC50 [µM]": 48.5}
{"SMILES": "CCCCN(c1ccc(C)cc1)c1ccc(NC(=O)CN(C)c2ccccc2N2CCCC2=O)cc1", "assay": "ATP luminescence", "setting": "48 h", "CC50 [µM]": "> 40"}
{"SMILES": "O=C1C(O)=C([C@H]2CC[C@H](c3ccc(Cl)cc3)CC2)C(=O)c2ccccc21", "assay": "ATP luminescence", "setting": "72 h", "CC50 [µM]": 9.67}
{"SMILES": "N=C(CC(O)c1nc2cc(F)ccc2c2ccc(F)cc12)Nc1ccc(F)cc1 (centres unmarked)", "assay": "neutral red", "setting": "24 h", "CC50 [µM]": 19.4}
{"SMILES": "CN1CCN(c2cccc(-c3ccc4ncnc(Nc5ccc([N+](=O)[O-])c(C(F)(F)F)c5)c4c3)c2)CC1", "assay": "MTT", "setting": "48 h", "CC50 [µM]": 34}
{"SMILES": "CC(=O)[C@]1(O)Cc2c(O)c3c(c(O)c2[C@@H](O[C@H]2C[C@H](N)[C@H](O)[C@H](C)O2)C1)C(=O)c1ccccc1C3=O", "assay": "ATP luminescence", "setting": "72 h", "CC50 [µM]": 0.14}
{"SMILES": "c1cc(-c2ccc3ncnc(Nc4ncco4)c3c2)nc(N2CCOCC2)n1", "assay": "MTT", "setting": "48 h", "CC50 [µM]": 26}
{"SMILES": "Cc1ccc(Oc2ccc(NC(=O)CNc3ccccc3N3CCCCC3=O)cc2)cc1", "assay": "ATP luminescence", "setting": "48 h", "CC50 [µM]": 15}
{"SMILES": "O=C(Nc1ccncc1)c1cc([N+](=O)[O-])ccc1Cl", "assay": "ATP luminescence", "setting": "72 h", "CC50 [µM]": 18.1}
{"SMILES": "CN(CC(=O)Nc1ccc(N(C)c2ccc(Cl)cc2)c(Cl)c1)c1ccccc1N1CCCC1=O", "assay": "ATP luminescence", "setting": "48 h", "CC50 [µM]": "> 40"}
{"SMILES": "N=C(CC(O)c1nc2ccccc2c2ccc(Cl)cc12)Nc1ccc(F)cc1 (centres unmarked)", "assay": "neutral red", "setting": "24 h", "CC50 [µM]": "> 25"}
{"SMILES": "c1cc(-c2ccc3ncnc(NC4CCOCC4)c3c2)cc(N2CCOCC2)c1", "assay": "MTT", "setting": "48 h", "CC50 [µM]": 26}
{"SMILES": "CC(C)N(c1ccc(NC(=O)CN(C)c2ccccc2N2CCCC2=O)cc1)c1ccc(Cl)c(F)c1", "assay": "ATP luminescence", "setting": "48 h", "CC50 [µM]": "> 40"}
